# According to paper PMC6299372 (International Journal of Biological Sciences, 2018):
# Columns and labels:
# MsepCSP5 = biological target: T1, MsepCSP5 (Mythimna separata, UniProt A0A5H2NAD7); assay: Fluorescence competitive binding assay with the probe 1-NPN; settings: for IC50: displacement of 1-NPN from MsepCSP5; for Ki: Ki = IC50/(1+[1-NPN]/K1-NPN); for Kd: dissociation constant (Kd) of MsepCSP5/1-NPN complex, Scatchard plot
# T1 sequence (A0A5H2NAD7 1-127): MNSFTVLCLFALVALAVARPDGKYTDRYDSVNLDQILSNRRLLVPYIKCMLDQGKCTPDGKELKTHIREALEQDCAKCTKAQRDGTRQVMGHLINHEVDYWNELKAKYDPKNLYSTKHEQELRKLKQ
# Outline: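 Recombinant MsepCSP5 was expressed in E. coli BL21(DE3) as inclusion bodies, refolded, Ni-affinity purified, and His-tag cleaved with enterokinase, then dialyzed into Tris-HCl at pH 5.0 or 7.4. Protein at 2 μM in 30 mM Tris-HCl was titrated with 1-NPN (0–20 μM final). Ex 337 nm, Em 360–600 nm, 25°C. Ligand stocks were in methanol. Kd came from Scatchard plots, and Ki from IC50 corrected for 1-NPN. Three independent replicates.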
# M. separata [1] = assay: Y-tube olfactometer behavioral bioassay; type: in vivo, Mythimna separata; settings: for males attracted to / preferring the volatile: male moths; for males attracted to / preferring the volatile / females attracted to / preferring the volatile: volatile vs liquid paraffin control, 10 µl volatile; for females attracted to / preferring the volatile: female moths; for behavioral response of M. separata to the volatile (in words): male and female moths
# Outline: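 Y-tube olfactometer with arms 3.0 cm × 26 cm, charcoal-filtered humidified air at 6.0 L min-1. 10 µl volatile on 10×10 mm filter paper was set against a liquid paraffin control. Three-day-old moths were isolated about 30 min beforehand, and separate olfactometers were used per sex. Each moth had 10 min to respond. Tests ran in the dark under orange light, 1–2 h after sunset, at 25±1°C and 70±5% RH. 30 females and 30 males per volatile.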
# M. separata [2] = assay: Post-RNAi Y-tube olfactometer bioassay; type: in vivo, Mythimna separata; settings: 72 h old moths of both sexes, after RNAi
# Outline: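 Seven-day-old pupae were injected with dsMsepCSP5 (1 µl of 2.5 µg µL-1) into abdominal segments 3–4. Non-injected and dsGFP-injected pupae served as controls. Pupae were held at 25±1°C and 70±5% RH until eclosion. 72 h-old moths of both sexes were tested in the same Y-tube assay (two volatiles, 10 µl vs liquid paraffin, 10 min per moth). 30 females and 30 males per volatile.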
Compound,"IC50 (MsepCSP5; IC50, pH 5.0)","IC50 (MsepCSP5; IC50, pH 7.4)","Ki (MsepCSP5; Ki, pH 5.0)","Ki (MsepCSP5; Ki, pH 7.4)",binding affinity to MsepCSP5 (in words) (MsepCSP5; pH 5.0),other results
CCCCCCCCCCCC(C)=O [2Tridecanone],10.4 µM,13.9 µM,4.95 µM,5.51 µM,–,–
CCCCCC(C)O (stereo not shown) [2-Heptanol],7.95 µM,63 µM,3.8 µM,24.9 µM,high binding affinity,males attracted to / preferring the volatile (M. separata [1]): 80%
CC12CCC(CC1)C(C)(C)O2 [Eucalyptol],9.31 µM,14.6 µM,4.45 µM,5.79 µM,high binding affinity,–
CCCCCC=O [Hexanal],9.28 µM,21.4 µM,4.43 µM,8.46 µM,high binding,–
Farnesene,–,–,–,–,–,Ki (MsepCSP5; pH 5.0): 35.6 µM; IC50 (MsepCSP5; pH 5.0): 74.7 µM; Ki (MsepCSP5; pH 7.4): 21.5 µM; IC50 (MsepCSP5; pH 7.4): 54.4 µM
CC/C=C\CCOC(C)=O [Cis-3-hexenyl acetate],13 µM,32.4 µM,6.22 µM,12.8 µM,–,–
C=CC(C)(O)CCC=C(C)C (stereo not shown) [Linalool],41.3 µM,65.3 µM,19.7 µM,25.8 µM,–,–
CC(=O)/C=C/C1=C(C)CCCC1(C)C [β-Lonone],–,–,–,–,–,Ki (MsepCSP5; pH 5.0): 2.09 µM; IC50 (MsepCSP5; pH 5.0): 4.38 µM; Ki (MsepCSP5; pH 7.4): 5.06 µM; IC50 (MsepCSP5; pH 7.4): 12.8 µM
CC/C=C\CCO [Cis-3-hexen-1-ol],727 µM,227 µM,347 µM,89.7 µM,–,–
CCCCCCCCCCCC=O [Dodecyl aldehyde],–,–,–,–,high binding,Ki (MsepCSP5; pH 5.0): 7.17 µM; IC50 (MsepCSP5; pH 5.0): 15 µM; Ki (MsepCSP5; pH 7.4): 6.86 µM; IC50 (MsepCSP5; pH 7.4): 17.3 µM
Cc1ccc(C(C)C)cc1 [4-lsopropyltoluene],–,–,–,–,–,Ki (MsepCSP5; pH 5.0): 14.4 µM; IC50 (MsepCSP5; pH 5.0): 30.2 µM; Ki (MsepCSP5; pH 7.4): 20.7 µM; IC50 (MsepCSP5; pH 7.4): 52.3 µM
CCCCCC [Hexane],18.6 µM,14.9 µM,8.9 µM,5.89 µM,–,–
CCC/C=C/C=O [Trans-2-hexenal],43.4 µM,22.9 µM,20.7 µM,9.08 µM,moderate binding,–
COC(=O)c1ccccc1 [Methyl benzoate],10.8 µM,47.5 µM,5.18 µM,18.8 µM,–,females attracted to / preferring the volatile (M. separata [1]): 70%; behavioral response of M. separata to the volatile (in words) (M. separata [1]): strong positive responses; males attracted to / preferring the volatile (M. separata [1]): 67%
CCCCCCCCCCCCCCCCCCCC [Eicosane],15.2 µM,47.8 µM,7.25 µM,18.9 µM,–,–
CC1=CC[C@@H](C(C)(C)O)CC1 [α -Terpineol],12.6 µM,198 µM,6.02 µM,78.3 µM,high binding affinity,–
C=C(C)[C@H]1CC=C(C)CC1 [R-(+)-Limonene],–,–,–,–,–,Ki (MsepCSP5; pH 5.0): 5.18 µM; IC50 (MsepCSP5; pH 5.0): 10.8 µM; Ki (MsepCSP5; pH 7.4): 15 µM; IC50 (MsepCSP5; pH 7.4): 37.9 µM

Compound,"IC50 (MsepCSP5; IC50, pH 5.0)","IC50 (MsepCSP5; IC50, pH 7.4)","Ki (MsepCSP5; Ki, pH 5.0)","Ki (MsepCSP5; Ki, pH 7.4)",binding affinity to MsepCSP5 (in words) (MsepCSP5; pH 5.0),other results
C=CC(O)CCCCC (stereo not shown) [1-Octen-3-ol],9.13 µM,16.2 µM,4.36 µM,6.43 µM,high binding affinity,preference of dsMsepCSP5-treated moths for the volatile (in words) (M. separata [2]): non-significant preference
CCCCCCCCCCCCCCCC [Hexadecane],74.3 µM,58.3 µM,35.5 µM,23.1 µM,–,–
CCCCCCCCCCCCCCCCCCC [Nonadecane],15 µM,49.3 µM,7.15 µM,19.5 µM,–,–
CCCCCCCCCC(C)=O [2-Undecanone],5.15 µM,21.6 µM,2.46 µM,8.56 µM,–,behavioral response of M. separata to the volatile (in words) (M. separata [1]): no obvious preference
CCCCCCCCCCCCC [Tridecane],478 µM,522 µM,228 µM,207 µM,–,–
CCCCCCCC [Octane],7.17 µM,23.6 µM,3.42 µM,9.34 µM,–,–
"c1ccc(Nc2cccc3ccccc23)cc1 [1-NPN, N-phenyl-1-naphthylamine, reference compound]",–,–,–,–,–,Kd (MsepCSP5; pH 5.0): 2.91 µM; Kd (MsepCSP5; pH 7.4): 3.65 µM
CCOC(C)=O [Ethylacetate],8.84 µM,19.4 µM,4.22 µM,7.67 µM,–,–
CC1=CC=C(C(C)C)CC1 [α -Terpinene],–,–,–,–,–,Ki (MsepCSP5; pH 5.0): 8.19 µM; IC50 (MsepCSP5; pH 5.0): 17.2 µM; Ki (MsepCSP5; pH 7.4): 8.77 µM; IC50 (MsepCSP5; pH 7.4): 22.2 µM
OC1CCCCC1 [Cyclohexanol],71.5 µM,136 µM,34.2 µM,54 µM,–,–
CC1=CC[C@@](O)(C(C)C)CC1 [(-)-Terpinen-4-ol],–,–,–,–,–,Ki (MsepCSP5; pH 5.0): 4.33 µM; IC50 (MsepCSP5; pH 5.0): 9.07 µM; Ki (MsepCSP5; pH 7.4): 13.6 µM; IC50 (MsepCSP5; pH 7.4): 34.4 µM
CCC/C=C/CO [Trans-2-hexen-1-ol],17 µM,34.2 µM,8.1 µM,13.5 µM,high binding affinity,–
CC1=CCC(=C(C)C)CC1 [Terpinolene],8.27 µM,43.8 µM,3.95 µM,17.4 µM,–,–
CCCCCCCCCCCCCC [Tetradecane],21.7 µM,20.8 µM,10.4 µM,8.22 µM,–,–
C=CC(C)(O)CCC=C(C)CCC=C(C)C (mixture of isomers) [Nerolidol],13 µM,18.3 µM,6.2 µM,7.23 µM,high binding affinity,–
CCC(O)CC [3-Pentanol],14 µM,29.8 µM,6.71 µM,11.8 µM,high binding affinity,females attracted to / preferring the volatile (M. separata [1]): 80%; preference of dsMsepCSP5-treated moths for the volatile (in words) (M. separata [2]): non-significant preference
